The source of these data is ChEMBL document CHEMBL3576792, “Enhancement of antibiotic activity against multidrug-resistant bacteria by the efflux pump inhibitor 3,4-dibromopyrrole-2,5-dione isolated from a Pseudoalteromonas sp” (J Nat Prod, 2015).

In brackets after ≈: the same amount, converted by molar mass. Activity calls are given as the source filed them. The calls are words filed in the database; no cut-off is given here. Residues, ends and D or L forms follow the SMILES beside them. *: point of attachment. βNA = c1ccc2cc(N*)ccc2c1 Some results are limits rather than exact numbers.

For experiment [1], the system named is Escherichia coli. The experiment in a line: Antibacterial activity against Escherichia coli transformed with plasmid carrying MG1655 deltaBC/pABM by p-iodonitrotetrazolium chloride colorimetric assay. Format: functional. The method, boiled down: (§1)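 Two-fold broth microdilution in Mueller-Hinton broth, read by p-iodonitrotetrazolium chloride colorimetric assay. MIC is the lowest concentration giving no visible growth. MG1655 ΔacrB ΔtolC strains carrying pABM or pXYM were always cultured with 100 μg/mL ampicillin and 1 mM IPTG. Medium, inoculum and 1% DMSO (final) served as negative control.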

In experiment [2] the test system is Escherichia coli. The experiment in a line: Antibacterial activity against Escherichia coli transformed with plasmid carrying MG1655 deltaBC/pXYM by p-iodonitrotetrazolium chloride colorimetric assay. Format: functional. In short, it runs like this: as §1
For experiment [3], the system named is Escherichia coli. Description: Antibacterial activity against Escherichia coli AG102 overexpressing AcrAB-TolC by p-iodonitrotetrazolium chloride colorimetric assay. Format: functional. The method, boiled down: as §1
Experiment [4] relates to Escherichia coli. The experiment in a line: Inhibition of AcrAB-TolC pump in Escherichia coli AG100 assessed as increase in intracellular H33342 fluorescence at 15.6 ug/ml after 60 mins by efflux inhibition assay. Format: cell-based. The method, boiled down:
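AG100 (wild-type K-12) or AG100A (ΔacrAB) cells were grown in Luria broth at 37 °C and 200 rpm to OD600 1.0, PBS-washed and diluted to OD600 0.3. Cells took up 2.5 μM Hoechst 33342 with 22 mM glucose at 37 °C for about 30 min, then compound (0.06–64 μg/mL) or PAβN (15.6 μg/mL) was added. Fluorescence (Ex 350/Em 460 nm) was followed for 60 min and corrected for background. The last four time points were compared to dye-only control by ANOVA with Dunnett's test, run in duplicate.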

As usually defined, the MIC is the lowest concentration found to suppress growth. Low readings indicate greater potency, high ones weaker potency. `Cc1onc(-c2ccccc2)c1C(=O)N[C@@H]1C(=O)N2[C@@H]1SC(C)(C)[C@@H]2C(=O)O` [OXACILLIN]: the MIC with Escherichia coli [1] is more than 1300 µg/mL; in the experiment on Escherichia coli [2] it was more than 1300 µg/mL; against Escherichia coli [3], more than 650 µg/mL.

In the case of `O=C(N[C@H](CO)[C@H](O)c1ccc([N+](=O)[O-])cc1)C(Cl)Cl` [CHLORAMPHENICOL], the figures for the MIC in the experiment on Escherichia coli [1], with Escherichia coli [2] and in the experiment with Escherichia coli [3] were 24 µg/mL (≈ 74.3 µM), 0.75 µg/mL (≈ 2.32 µM) and 24 µg/mL (≈ 74.3 µM), respectively.

As for `NC[C@H]1O[C@H](O[C@H]2[C@H](O)[C@@H](O[C@H]3O[C@H](CO)[C@@H](O)[C@H](N)[C@H]3O)[C@H](N)C[C@@H]2N)[C@H](O)[C@@H](O)[C@@H]1O` [KANAMYCIN], the results for the MIC with Escherichia coli [1], in the experiment on Escherichia coli [2] and against Escherichia coli [3] were 2 µg/mL (≈ 4.13 µM), 0.25 µg/mL (≈ 0.516 µM) and 16 µg/mL (≈ 33 µM), respectively.

In the case of `C[C@H]1COc2c(N3CCN(C)CC3)c(F)cc3c(=O)c(C(=O)O)cn1c23.C[C@H]1COc2c(N3CCN(C)CC3)c(F)cc3c(=O)c(C(=O)O)cn1c23.O` [LEVOFLOXACIN], the MIC against Escherichia coli [1], against Escherichia coli [2] and with Escherichia coli [3] was 0.13 µg/mL throughout.

For the compound `O=C(O)c1cn(C2CC2)c2cc(N3CCNCC3)c(F)cc2c1=O` [CIPROFLOXACIN], the MIC against Escherichia coli [3] was 0.13 µg/mL (≈ 0.392 µM).

Take `N=C(N)NCCC[C@H](NC(=O)[C@@H](N)Cc1ccccc1)C(=O)Nc1ccc2ccccc2c1` (H-Phe-Arg-βNA): the inhibition entry with Escherichia coli [4] is “Active”.

Turning to `CN(C)[C@@H]1C(O)=C(C(N)=O)C(=O)[C@@]2(O)C(O)=C3C(=O)c4c(O)cccc4[C@@](C)(O)[C@H]3C[C@@H]12` [TETRACYCLINE], the MIC in the experiment on Escherichia coli [1] turned out to be 2 µg/mL (≈ 4.5 µM); in the experiment with Escherichia coli [2] it was 0.25 µg/mL (≈ 0.563 µM); against Escherichia coli [3] it was 8 µg/mL (≈ 18 µM).

Turning to `CCN1CCN(C(=O)N[C@@H](C(=O)N[C@@H]2C(=O)N3[C@@H]2SC(C)(C)[C@@H]3C(=O)O)c2ccccc2)C(=O)C1=O` [PIPERACILLIN], the MIC is more than 512 µg/mL in the experiment on Escherichia coli [1], 512 µg/mL (≈ 989 µM) in the experiment with Escherichia coli [2] and 4 µg/mL (≈ 7.73 µM) in the experiment with Escherichia coli [3].

With `CC[C@H]1OC(=O)[C@H](C)[C@@H](O[C@H]2C[C@@](C)(OC)[C@@H](O)[C@H](C)O2)[C@H](C)[C@@H](O[C@@H]2O[C@H](C)C[C@H](N(C)C)[C@H]2O)[C@](C)(O)C[C@@H](C)C(=O)[C@H](C)[C@@H](O)[C@]1(C)O` [ERYTHROMYCIN], the MIC with Escherichia coli [1] is 32 µg/mL (≈ 43.6 µM); against Escherichia coli [2], 32 µg/mL (≈ 43.6 µM); against Escherichia coli [3], 128 µg/mL (≈ 174 µM).
